Assay results as given in ChEMBL document CHEMBL4033714, “Discovery of BI 135585, an in vivo efficacious oxazinanone-based 11β hydroxysteroid dehydrogenase type 1 inhibitor” (Bioorg Med Chem, 2017).
≈ marks a conversion by molar mass, not a printed value.

Key:
[1] = Partition coefficient, log P of the compound; type: physicochemical; settings: octanol/water
[2] = Aqueous solubility of the compound; type: physicochemical
How it was run: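 Solubility measured in water, with each compound tested as amorphous material.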

[3] = Half life in rat liver microsomes; type: ADME, microsome
Cytochrome P450 3A4 = Cytochrome P450 3A4 (Homo sapiens, UniProt P08684); test: (§1) Inhibition of recombinant CYP3A4 (unknown origin); type: ADME
[4] = Half life in human liver microsomes; type: ADME, microsome
Cytochrome P450 2C9 = Cytochrome P450 2C9 (Homo sapiens, UniProt P11712); test: (§2) Inhibition of CYP2C9 (unknown origin); type: ADME
[5] = Half life in cynomolgus monkey liver microsomes; type: ADME, Macaca fascicularis, microsome
Cytochrome P450 2D6 = Cytochrome P450 2D6 (Homo sapiens, UniProt P10635); test: Inhibition of CYP2D6 (unknown origin); type: ADME
[6] = Volume of distribution at steady state in iv dosed cynomolgus monkey; type: ADME, organism-based, Macaca fascicularis; settings: in vivo, read-out: Vdss
hERG = hERG (Homo sapiens, UniProt Q12809); test: Inhibition of human ERG at 10 uM by patch clamp assay relative to control
Cynomolgus monkey = test: Dose normalized AUC in iv dosed cynomolgus monkey; type: ADME, organism-based, Macaca fascicularis; settings: in vivo
[7] = Mean residence time in po dosed cynomolgus monkey; type: ADME, organism-based, Macaca fascicularis; settings: in vivo
[8] = Mean residence time in iv dosed cynomolgus monkey; type: ADME, organism-based, Macaca fascicularis; settings: in vivo
[9] = Clearance in iv dosed cynomolgus monkey; type: ADME, organism-based, Macaca fascicularis; settings: in vivo
[10] = Oral bioavailability in cynomolgus monkey; type: ADME, organism-based, Macaca fascicularis; settings: in vivo
CYP3A4 = CYP3A4 (Homo sapiens, UniProt P08684); test: as §1; type: ADME; settings: recombinant CYP3A4
CYP2C9 = CYP2C9 (Homo sapiens, UniProt P11712); test: as §2; type: ADME
[11] = Oral bioavailability in rat; type: ADME, organism-based; settings: in vivo
[12] = Clearance in iv dosed rat; type: ADME, organism-based; settings: in vivo
[13] = Mean residence time in iv dosed rat; type: ADME, organism-based; settings: in vivo
[14] = target: Voltage-gated inwardly rectifying potassium channel KCNH2 (Homo sapiens, UniProt Q12809); test: Inhibition of human ERG
[15] = aqueous medium, read-out: solubility

Chain of Cytochrome P450 2C9 (P11712 whole entry): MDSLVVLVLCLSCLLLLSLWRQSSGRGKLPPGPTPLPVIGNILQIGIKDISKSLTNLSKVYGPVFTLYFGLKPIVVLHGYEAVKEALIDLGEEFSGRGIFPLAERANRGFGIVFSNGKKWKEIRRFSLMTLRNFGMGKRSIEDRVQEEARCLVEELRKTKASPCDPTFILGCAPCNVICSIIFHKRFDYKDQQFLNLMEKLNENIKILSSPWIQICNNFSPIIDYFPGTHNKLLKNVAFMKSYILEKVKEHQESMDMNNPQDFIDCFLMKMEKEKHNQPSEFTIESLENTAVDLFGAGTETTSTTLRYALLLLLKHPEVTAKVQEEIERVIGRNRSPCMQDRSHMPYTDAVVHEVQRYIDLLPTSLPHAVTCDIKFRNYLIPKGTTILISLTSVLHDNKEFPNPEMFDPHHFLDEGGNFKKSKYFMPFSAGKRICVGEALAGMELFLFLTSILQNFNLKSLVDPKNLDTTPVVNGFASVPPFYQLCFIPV
Chain of CYP2C9 (P11712 whole entry): as above
Chain of Cytochrome P450 2D6 (P10635 whole entry): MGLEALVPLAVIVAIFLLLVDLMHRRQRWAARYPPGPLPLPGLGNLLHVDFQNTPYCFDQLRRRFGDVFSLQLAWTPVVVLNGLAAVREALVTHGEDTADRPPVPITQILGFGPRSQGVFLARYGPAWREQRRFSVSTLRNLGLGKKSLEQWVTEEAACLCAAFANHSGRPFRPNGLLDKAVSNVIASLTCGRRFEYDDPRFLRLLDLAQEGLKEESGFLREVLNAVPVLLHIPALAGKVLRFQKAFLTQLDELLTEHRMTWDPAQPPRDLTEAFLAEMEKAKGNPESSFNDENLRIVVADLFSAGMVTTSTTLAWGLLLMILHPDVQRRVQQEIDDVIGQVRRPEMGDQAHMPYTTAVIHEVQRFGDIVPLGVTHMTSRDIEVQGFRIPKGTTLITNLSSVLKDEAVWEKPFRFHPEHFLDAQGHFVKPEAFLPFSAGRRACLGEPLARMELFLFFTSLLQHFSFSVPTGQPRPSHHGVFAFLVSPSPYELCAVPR
Chain of Cytochrome P450 3A4 (P08684 whole entry): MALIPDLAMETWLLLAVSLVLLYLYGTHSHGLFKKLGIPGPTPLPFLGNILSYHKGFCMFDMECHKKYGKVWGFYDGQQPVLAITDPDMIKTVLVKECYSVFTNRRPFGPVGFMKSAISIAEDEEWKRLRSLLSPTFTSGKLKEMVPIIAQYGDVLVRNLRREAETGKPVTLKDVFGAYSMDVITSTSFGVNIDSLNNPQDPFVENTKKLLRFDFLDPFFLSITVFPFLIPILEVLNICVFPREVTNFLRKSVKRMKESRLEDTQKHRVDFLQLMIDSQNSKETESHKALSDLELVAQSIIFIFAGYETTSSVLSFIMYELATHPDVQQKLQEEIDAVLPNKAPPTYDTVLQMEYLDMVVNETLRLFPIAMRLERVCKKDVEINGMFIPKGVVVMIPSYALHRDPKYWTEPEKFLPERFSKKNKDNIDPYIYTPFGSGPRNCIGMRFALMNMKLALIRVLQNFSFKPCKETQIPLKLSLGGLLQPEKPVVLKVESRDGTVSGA
Chain of CYP3A4 (P08684 whole entry): as above
Chain of hERG (Q12809 whole entry): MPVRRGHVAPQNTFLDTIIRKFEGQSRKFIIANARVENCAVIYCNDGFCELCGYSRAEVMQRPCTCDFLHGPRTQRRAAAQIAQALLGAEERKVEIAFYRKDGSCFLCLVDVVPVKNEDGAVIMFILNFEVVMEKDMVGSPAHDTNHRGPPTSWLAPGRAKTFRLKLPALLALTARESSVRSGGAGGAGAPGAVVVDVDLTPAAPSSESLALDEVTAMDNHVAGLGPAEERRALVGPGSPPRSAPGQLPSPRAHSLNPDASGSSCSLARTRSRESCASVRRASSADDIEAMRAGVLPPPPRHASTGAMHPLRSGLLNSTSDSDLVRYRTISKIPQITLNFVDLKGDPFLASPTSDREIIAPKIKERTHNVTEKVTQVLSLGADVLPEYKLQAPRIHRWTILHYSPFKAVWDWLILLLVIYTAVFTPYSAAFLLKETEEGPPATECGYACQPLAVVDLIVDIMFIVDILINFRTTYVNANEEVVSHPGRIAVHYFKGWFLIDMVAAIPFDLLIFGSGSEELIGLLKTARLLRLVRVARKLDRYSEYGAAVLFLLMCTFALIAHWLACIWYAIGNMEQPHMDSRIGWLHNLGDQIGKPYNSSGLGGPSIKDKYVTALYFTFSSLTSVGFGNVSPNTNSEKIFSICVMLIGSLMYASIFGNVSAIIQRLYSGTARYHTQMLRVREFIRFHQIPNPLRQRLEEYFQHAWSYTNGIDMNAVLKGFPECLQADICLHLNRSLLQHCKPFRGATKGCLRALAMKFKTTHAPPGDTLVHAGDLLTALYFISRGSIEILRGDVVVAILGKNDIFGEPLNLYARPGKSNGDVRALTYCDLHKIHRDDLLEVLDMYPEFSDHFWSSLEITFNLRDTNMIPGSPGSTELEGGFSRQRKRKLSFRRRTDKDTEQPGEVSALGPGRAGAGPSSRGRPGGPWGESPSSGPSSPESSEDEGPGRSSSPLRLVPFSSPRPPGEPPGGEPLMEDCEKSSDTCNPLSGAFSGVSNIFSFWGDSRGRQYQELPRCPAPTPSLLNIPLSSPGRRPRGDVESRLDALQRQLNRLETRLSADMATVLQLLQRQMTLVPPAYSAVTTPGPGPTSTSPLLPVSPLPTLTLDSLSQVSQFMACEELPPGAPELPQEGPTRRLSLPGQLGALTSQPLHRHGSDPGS
Chain of Voltage-gated inwardly rectifying potassium channel KCNH2 (Q12809 whole entry): as above

half-life [3] [min] | IC50 (Cytochrome P450 3A4) [µM] | half-life [4] [min] | half-life [5] [min] | IC50 (Cytochrome P450 2D6) [µM] | Compound | other results
53 | 3.5 | – | – | – | C[C@@H](c1ccc(Br)cc1)N1CC[C@](CC(C)(C)O)(c2ccc(F)cc2)OC1=O | –
> 90 | – | > 90 | > 90 | > 50 | C[C@@H](c1ccc(-c2ccc(=O)n(C)c2)cc1)N1CC[C@](CC(C)(C)O)(c2ccccc2)OC1=O | Vd [6]: 1.7 L/kg; inhibition at 10 µM (hERG): < 10%; AUC/dose (Cynomolgus monkey): 1770 nM·h; MRT [7]: 288 min; MRT [8]: 162 min; clearance [9]: 11 mL/min/kg; bioavailability [10]: 39%
– | 23 | – | – | – | C[C@@H](c1ccc(-c2ccccn2)cc1)N1CC[C@](CCCO)(c2ccccc2)OC1=O | –
– | > 30 | – | – | – | COc1ccc(-c2ccc([C@H](C)N3CC[C@](CCCO)(c4ccccc4)OC3=O)cc2)cn1 | –
– | – | – | – | > 50 | COc1ccc(-c2ccc([C@H](C)N3CC[C@](CC(C)(C)O)(c4ccccc4)OC3=O)cc2)cn1 | –
– | 2.1 | – | – | – | C[C@@H](c1ccc(-c2cccnc2)cc1)N1CC[C@](CCCO)(c2ccccc2)OC1=O | –
> 45 | – | > 45 | 38 | > 50 | Cc1cc(-c2ccc([C@H](C)N3CC[C@](CC(C)(C)O)(c4ccccc4)OC3=O)cc2)cc(C)n1 | IC50 (CYP3A4): > 50 µM
20.3 | – | – | – | – | C[C@@H](c1ccc(Br)cc1)N1CC[C@](CC(C)(C)C#N)(c2ccc(F)cc2)OC1=O | –
> 60 | – | – | – | – | C[C@@H](c1ccc(OC(F)(F)F)cc1)N1CC[C@](CCC(N)=O)(c2ccc(F)cc2)OC1=O | –
13 | > 30 | – | – | – | Cc1cc(-c2ccc([C@H](C)N3CC[C@](CCCO)(c4ccccc4)OC3=O)cc2)cc(C)n1 | –
> 45 | – | > 90 | > 45 | > 50 | C[C@@H](c1ccc(-c2ccc(C(N)=O)cn2)cc1)N1CC[C@](CC(C)(C)O)(c2ccccc2)OC1=O | bioavailability [11]: 15%; IC50 (CYP2C9): > 50 µM; IC50 (CYP3A4): > 50 µM
> 60 | 6.6 | – | – | – | C[C@@H](c1ccc(OC(F)F)cc1)N1CC[C@](CC(C)(C)O)(c2ccc(F)cc2)OC1=O | –
> 45 | – | > 45 | > 45 | > 50 | C[C@@H](c1ccc(-c2ccc(F)cn2)cc1)N1CC[C@](CC(C)(C)O)(c2ccccc2)OC1=O | –
9 | – | – | – | – | COc1ccc([C@H](C)N2CC[C@](CCC(N)=O)(c3ccc(F)cc3)OC2=O)cc1 | –
> 90 | – | > 90 | > 90 | > 50 | Cc1ncc(-c2ccc([C@H](C)N3CC[C@](CC(C)(C)O)(c4ccccc4)OC3=O)cc2)cn1 | Vd [6]: 1.7 L/kg; IC50 (CYP2C9): > 50 µM; inhibition at 10 µM (hERG): 12%; AUC/dose (Cynomolgus monkey): 2070 nM·h; MRT [7]: 288 min; IC50 (CYP3A4): > 50 µM; MRT [8]: 210 min; clearance [9]: 8.1 mL/min/kg; bioavailability [10]: 96%

Continued, molecule first:

Compound | half-life [3] [min] | IC50 (Cytochrome P450 3A4) [µM] | half-life [4] [min] | half-life [5] [min] | IC50 (Cytochrome P450 2D6) [µM] | other results
C[C@@H](c1ccc(-c2ccc(F)cc2F)cc1)N1CC[C@](CCO)(c2ccc(F)cc2)OC1=O | – | – | – | – | – | logP [1]: 4.2; solubility ([2]; buffer, BLD = below limit of detection): Bld
C[C@@H](c1ccc(-c2ccc3ncnn3c2)cc1)N1CC[C@](CC(C)(C)O)(c2ccccc2)OC1=O | > 90 | 10 | > 90 | > 45 | > 50 | IC50 (Cytochrome P450 2C9): > 50 µM
C[C@@H](c1ccc(-c2ccc(=O)n(C)c2)cc1)N1CC[C@](CCCO)(c2ccccc2)OC1=O | – | 10.5 | – | – | – | –
C[C@@H](c1ccc(-c2ccc(=O)n(C)n2)cc1)N1CC[C@](CC(C)(C)O)(c2ccccc2)OC1=O | > 90 | > 50 | > 90 | > 45 | > 50 | IC50 (Cytochrome P450 2C9): > 50 µM; inhibition at 10 µM (hERG): 50%
Cc1cnc(-c2ccc([C@H](C)N3CC[C@](CC(C)(C)O)(c4ccccc4)OC3=O)cc2)cn1 | 16 | > 50 | > 90 | 38 | > 50 | IC50 (Cytochrome P450 2C9): 33 µM
Cc1ccc(-c2ccc([C@H](C)N3CC[C@](CC(C)(C)O)(c4ccccc4)OC3=O)cc2)nn1 | > 45 | – | > 90 | > 45 | > 50 | Vd [6]: 1.5 L/kg; IC50 (CYP2C9): > 50 µM; inhibition at 10 µM (hERG): < 10%; AUC/dose (Cynomolgus monkey): 3330 nM·h; MRT [7]: 318 min; IC50 (CYP3A4): > 50 µM; MRT [8]: 288 min; clearance [9]: 5.2 mL/min/kg; bioavailability [10]: 70%
C[C@@H](c1ccc(-c2cncc(F)c2)cc1)N1CC[C@](CCCO)(c2ccccc2)OC1=O | – | 11 | – | – | – | –
Cc1ccc([C@H](C)N2CC[C@](CCC(N)=O)(c3ccc(F)cc3)OC2=O)cc1 | 7.1 | – | – | – | – | –
C[C@@H](c1ccc(OC(F)F)cc1)N1CC[C@](CCC(N)=O)(c2ccccc2)OC1=O | 50.6 | > 30 | > 90 | – | – | bioavailability [11]: 51%; clearance [12]: 91 mL/min/kg; solubility [2, 15]: 1500 µg/mL (≈ 3580 µM); MRT [13]: 33 min
C[C@@H](c1ccc(-c2ccc(C#N)cn2)cc1)N1CC[C@](CC(C)(C)O)(c2ccccc2)OC1=O | > 90 | – | > 90 | > 90 | > 50 | –
C[C@@H](c1ccc(Br)cc1)N1CC[C@](CCCNS(C)(=O)=O)(c2ccc(F)cc2)OC1=O | 11.4 | – | – | – | – | –
C[C@@H](c1ccc(Br)cc1)N1CC[C@](CCC(N)=O)(c2ccc(F)cc2)OC1=O | 36.1 | > 30 | > 90 | – | – | bioavailability [11]: 42%; clearance [12]: 49 mL/min/kg; solubility [2, 15]: 300 µg/mL (≈ 668 µM); MRT [13]: 72 min; IC50 [14]: 6.3 µM
C[C@@H](c1ccc(OC(F)F)cc1)N1CC[C@](CCC(N)=O)(c2ccc(F)cc2)OC1=O | > 60 | 27 | > 90 | – | – | bioavailability [11]: 77%; clearance [12]: 67 mL/min/kg; solubility [2, 15]: 460 µg/mL (≈ 1050 µM); MRT [13]: 50.4 min; IC50 [14]: 5.3 µM
C[C@@H](c1ccc(-c2ccncc2)cc1)N1CC[C@](CCCO)(c2ccccc2)OC1=O | – | 1.8 | – | – | – | –
C[C@@H](c1ccc(Br)cc1)N1CC[C@](CCO)(c2ccc(F)cc2)OC1=O | 25 | > 30 | – | – | – | –
C[C@@H](c1ccc(OC(F)F)cc1)N1CC[C@](CC(C)(C)O)(c2ccccc2)OC1=O | > 60 | 10 | > 90 | – | – | bioavailability [11]: 57%; clearance [12]: 23 mL/min/kg; solubility [2, 15]: 260 µg/mL (≈ 620 µM); MRT [13]: 50.4 min
